From ChEMBL document CHEMBL2429816, “Synthesis and binding affinity of new 1,4-disubstituted triazoles as potential dopamine D(3) receptor ligands” (Bioorg Med Chem Lett, 2013) come the findings set out here.

Each structure is given as a SMILES string. pKi: −log10 of the molar value.

For assay [1], the target named is Dopamine receptors; D3 & D4 (Homo sapiens) (UniProt P35462+P21917). Description: Selectivity ratio of Ki for cloned human dopamine D4 receptor to Ki for cloned human dopamine D3 receptor.
Sequence of Dopamine receptors; D3 & D4 (Homo sapiens) (P35462 whole entry, looked up, one chain of several): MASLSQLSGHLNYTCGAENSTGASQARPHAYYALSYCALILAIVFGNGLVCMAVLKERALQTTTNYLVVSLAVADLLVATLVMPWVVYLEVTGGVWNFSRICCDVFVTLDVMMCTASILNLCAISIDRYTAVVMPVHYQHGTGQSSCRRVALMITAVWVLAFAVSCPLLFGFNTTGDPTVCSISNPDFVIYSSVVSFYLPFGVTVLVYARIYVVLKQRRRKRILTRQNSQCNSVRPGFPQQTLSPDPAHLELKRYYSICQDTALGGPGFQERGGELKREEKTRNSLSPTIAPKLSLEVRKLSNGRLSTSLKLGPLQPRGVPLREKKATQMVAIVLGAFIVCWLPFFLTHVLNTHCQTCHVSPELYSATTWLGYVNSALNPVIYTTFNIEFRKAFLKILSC
Assay [2] has as its target T1, D(3) dopamine receptor (Homo sapiens, UniProt P35462). Kind of assay: Displacement of [3H]-spiperone from cloned human dopamine D3 receptor. In short, it runs like this: (§1)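 Competition binding at human receptor subtypes by the group's earlier procedure. Ki was calculated from displacement data by the Cheng–Prusoff equation.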
A further assay addresses D(2) dopamine receptor (Homo sapiens, UniProt P14416). Kind of assay: Displacement of [3H]-spiperone from cloned human dopamine D2 receptor. In short, it runs like this: as §1
A general note: Displacement assays read how much labelled ligand stays bound in the presence of the test substance.

In another assay the target is T2, D(4) dopamine receptor (Homo sapiens, UniProt P21917).
T2 sequence (P21917 whole entry): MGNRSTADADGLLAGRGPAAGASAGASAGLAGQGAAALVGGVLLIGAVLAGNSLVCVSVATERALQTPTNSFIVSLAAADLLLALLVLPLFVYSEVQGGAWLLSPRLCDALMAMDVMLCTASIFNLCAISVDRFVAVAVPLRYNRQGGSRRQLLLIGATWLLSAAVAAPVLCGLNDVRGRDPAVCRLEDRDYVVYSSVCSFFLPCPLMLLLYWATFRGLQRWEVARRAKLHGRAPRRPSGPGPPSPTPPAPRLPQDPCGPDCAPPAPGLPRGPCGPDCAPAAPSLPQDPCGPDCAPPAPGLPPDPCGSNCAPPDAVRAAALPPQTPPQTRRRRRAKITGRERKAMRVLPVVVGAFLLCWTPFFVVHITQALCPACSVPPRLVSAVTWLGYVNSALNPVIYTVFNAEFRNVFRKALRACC
Description: Displacement of [3H]-spiperone from cloned human dopamine D4 receptor. The gist of the method:
as §1

Assay [3] concerns the target D(1A) dopamine receptor (Homo sapiens) (UniProt P21728). Description: Displacement of [3H]-SCH23390 from cloned human dopamine D1 receptor at 1 uM relative to control. In short, it runs like this:
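Competition binding at the human D1 receptor. Compounds with little affinity are reported as percent inhibition at the highest concentration tested.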

For assay [4], the species on record is Homo sapiens. Description: Selectivity ratio of Ki for cloned human dopamine D2 receptor to Ki for cloned human dopamine D3 receptor.
Assay [5] concerns the target T1, D(3) dopamine receptor. Kind of assay: Antagonist activity at human dopamine D3 receptor assessed as [35S]GTPgammaS binding preincubated for 15 mins followed by [35S]GTPgammaS addition measured after 40 mins. Type of assay: functional.
For assay [6], the species on record is Homo sapiens. Kind of assay: Selectivity ratio of Ki for dopamine D2 receptor (unknown origin) to Ki for dopamine D3 receptor (unknown origin). In short, it runs like this: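 Radioligand competition binding at human D2 and D3 receptors. Ki was derived from displacement data using the Cheng–Prusoff equation. The selectivity value is the D2 Ki divided by the D3 Ki.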

For assay [7], the target named is D(3) dopamine receptor (Rattus norvegicus, UniProt P19020). Kind of assay: Displacement of [3H]spiperone from rat dopamine D3 receptor expressed in sf9 cells after 60 mins.
Sequence of D(3) dopamine receptor (Rattus norvegicus, UniProt P19020) (P19020 whole entry): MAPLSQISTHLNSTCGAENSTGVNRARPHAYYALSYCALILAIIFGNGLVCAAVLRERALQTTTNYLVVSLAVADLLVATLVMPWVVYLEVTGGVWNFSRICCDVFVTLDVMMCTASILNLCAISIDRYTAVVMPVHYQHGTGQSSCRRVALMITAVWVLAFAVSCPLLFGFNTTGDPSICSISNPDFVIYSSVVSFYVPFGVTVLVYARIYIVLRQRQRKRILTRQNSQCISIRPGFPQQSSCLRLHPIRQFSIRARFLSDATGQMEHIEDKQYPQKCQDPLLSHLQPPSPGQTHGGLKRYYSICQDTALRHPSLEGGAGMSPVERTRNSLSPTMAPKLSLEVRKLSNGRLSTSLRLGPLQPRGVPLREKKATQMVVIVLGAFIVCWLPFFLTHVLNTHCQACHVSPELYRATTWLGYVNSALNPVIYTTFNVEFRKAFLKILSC
Assay [8] deals with Dopamine receptor D2 and D3 (Rattus norvegicus) (UniProt P19020+P61169). Description: Selectivity ratio of Ki for rat dopamine D2 receptor to Ki for rat dopamine D3 receptor.
Sequence of Dopamine receptor D2 and D3 (Rattus norvegicus) (P19020 whole entry, looked up): as the sequence (P19020 whole entry) above
Sequence of Dopamine receptor D2 and D3 (Rattus norvegicus) (P61169 whole entry, looked up): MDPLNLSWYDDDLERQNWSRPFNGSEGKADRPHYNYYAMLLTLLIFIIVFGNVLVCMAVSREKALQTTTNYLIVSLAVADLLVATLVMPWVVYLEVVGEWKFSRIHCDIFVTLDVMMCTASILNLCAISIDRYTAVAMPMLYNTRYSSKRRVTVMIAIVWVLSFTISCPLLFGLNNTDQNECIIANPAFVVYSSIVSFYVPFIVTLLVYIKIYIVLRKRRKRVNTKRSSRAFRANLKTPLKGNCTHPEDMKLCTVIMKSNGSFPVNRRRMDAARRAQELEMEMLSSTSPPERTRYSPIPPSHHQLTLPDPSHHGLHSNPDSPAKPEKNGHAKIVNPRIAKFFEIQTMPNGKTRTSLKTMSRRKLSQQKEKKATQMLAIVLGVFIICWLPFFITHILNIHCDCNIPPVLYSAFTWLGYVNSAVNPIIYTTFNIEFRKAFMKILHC

Sequence of D(2) dopamine receptor (P14416 whole entry): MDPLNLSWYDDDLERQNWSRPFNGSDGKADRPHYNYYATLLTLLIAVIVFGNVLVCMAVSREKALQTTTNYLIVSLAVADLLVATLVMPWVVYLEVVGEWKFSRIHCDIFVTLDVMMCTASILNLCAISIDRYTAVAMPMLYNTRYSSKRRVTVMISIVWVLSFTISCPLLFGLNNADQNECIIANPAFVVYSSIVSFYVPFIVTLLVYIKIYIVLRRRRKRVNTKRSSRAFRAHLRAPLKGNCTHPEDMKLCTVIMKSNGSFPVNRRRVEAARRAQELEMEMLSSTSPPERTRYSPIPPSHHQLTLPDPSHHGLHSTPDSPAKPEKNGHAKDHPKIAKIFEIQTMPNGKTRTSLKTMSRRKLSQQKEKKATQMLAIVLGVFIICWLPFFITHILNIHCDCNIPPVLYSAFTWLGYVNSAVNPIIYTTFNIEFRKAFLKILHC
Sequence of D(1A) dopamine receptor (Homo sapiens) (P21728 whole entry): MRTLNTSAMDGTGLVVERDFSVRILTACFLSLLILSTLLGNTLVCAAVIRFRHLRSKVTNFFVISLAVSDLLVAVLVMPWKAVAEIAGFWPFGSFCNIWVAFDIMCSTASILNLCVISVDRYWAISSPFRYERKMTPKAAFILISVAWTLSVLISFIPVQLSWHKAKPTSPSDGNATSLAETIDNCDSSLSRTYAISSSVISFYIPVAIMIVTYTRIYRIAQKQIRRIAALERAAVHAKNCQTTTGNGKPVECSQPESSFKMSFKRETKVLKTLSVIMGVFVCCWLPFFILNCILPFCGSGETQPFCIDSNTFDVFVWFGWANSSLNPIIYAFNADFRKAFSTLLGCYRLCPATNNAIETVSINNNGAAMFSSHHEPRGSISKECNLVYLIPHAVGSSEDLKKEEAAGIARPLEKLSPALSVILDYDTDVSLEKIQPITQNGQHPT
T1 sequence (P35462 whole entry): as the sequence (P35462 whole entry, looked up, one chain of several) above

As to `COc1ccccc1N1CCN(CCCCn2cc(-c3ccc(-c4cnco4)cc3)nn2)CC1`, the Ratio Ki was determined as 3.2 in [1] and 1 in the assay listed under Homo sapiens [4]. In addition, the figures for the pKi at D(3) dopamine receptor [2], at D(2) dopamine receptor and at D(4) dopamine receptor were 6.87, 6.86 and 6.37, respectively. For the same compound, the inhibition in assay [3] is 50%.
Turning to `COc1ccccc1N1CCN(CCCCn2cc(-c3ccc(N)cc3)nn2)CC1`, the Ratio Ki in [1] came to 197; in the assay filed under Homo sapiens [4] it was 73.6. The pKi on D(3) dopamine receptor [2] was 8.57; on D(2) dopamine receptor, 6.70; on D(4) dopamine receptor it was 6.27. At D(3) dopamine receptor [5], the Kb is 1.4 nM. In assay [3], this compound yielded an inhibition of 38.4%.
With `CCCN[C@H]1CCc2nc(N)sc2C1` [PRAMIPEXOLE], the Ratio Ki in the assay filed under Homo sapiens [6] came out at 72.
As for `COc1ccccc1N1CCN(CCCCn2cc(-c3cccnc3)nn2)CC1`, the figures for the Ratio Ki (in assay [1]; in the assay listed under Homo sapiens [4]) were 14.3 and 1.4, respectively. For the same compound, the pKi on D(3) dopamine receptor [2] is 6.88; at D(2) dopamine receptor, 6.74; on D(4) dopamine receptor, 5.72. In assay [3], this compound registered an inhibition of 40.9%.
As for `COc1ccccc1N1CCN(CCCCn2cc(-c3ccccc3)nn2)CC1`, the Ratio Ki amounted to 7.9 in assay [1] and 2.8 in the assay listed under Homo sapiens [4]. Also, the pKi at D(3) dopamine receptor [2] is 7.09; at D(2) dopamine receptor, 6.64; at D(4) dopamine receptor, 6.19. The compound also had an inhibition in assay [3] of 39.4%.
The compound `NC(=O)c1cccc(N2CCN(CCCCNC(=O)c3ccc(Br)cc3)CC2)c1` had a pKi at D(3) dopamine receptor [7] of 8.80. The Ratio Ki in [8] came to 1800.
Regarding `COc1ccccc1N1CCN(CCCCn2cc(-c3ccc(Br)cc3)nn2)CC1`, the Ratio Ki in [1] stood at 3.5; in the assay listed under Homo sapiens [4] it was 2. Also, the pKi on D(3) dopamine receptor [2] was 6.96; at D(2) dopamine receptor it was 6.64; at D(4) dopamine receptor, 6.41. Besides, in [3], the inhibition came to 44.3%.
Take `COc1ccc(-c2cn(CCCCN3CCN(c4ccccc4OC)CC3)nn2)cc1`: the Ratio Ki in [1] stood at 9.8; in the assay filed under Homo sapiens [4] it was 5.3. Also, the pKi on D(3) dopamine receptor [2] is 7.40; on D(2) dopamine receptor, 6.67; on D(4) dopamine receptor it was 6.40. The compound further registered an inhibition in assay [3] of 44.3%.

As a reminder, the pKi is the negative decadic logarithm of the Ki, by convention in mol/L. Low readings indicate a large Ki, high ones a small Ki. A word on the inhibition: it is the drop in the measured response relative to a control, in per cent. The low end stands for a response near the control, the high end for a response far below the control. What is called Kb is the equilibrium dissociation constant of an antagonist, usually derived from a functional assay.
